Shown are actives, neighbours in structure and some others; about 2.6% of the full set was active somewhere.
SENP1 FRET inh: human SENP1 catalytic domain inhibitors, primary screen, biochemical, FRET, uHTS. Sentrin-specific protease 1 (Homo sapiens), Q9P0U3. recombinant SENP1 catalytic domain, CyPet-SUMO1-YPet FRET cleavage. inhibition, % at 10 µM. hit rate 0.21% among 360,000. AID 624204, 2012;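 active = inhibition at least 30% at 10 µM, raw YFP signal under a set limit, fluorescence ratio 0.5 to 1.5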;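 also: 0% = enzyme with DMSO and 100% = no enzyme wells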
Target sequence (Q9P0U3 419-644 limits assumed): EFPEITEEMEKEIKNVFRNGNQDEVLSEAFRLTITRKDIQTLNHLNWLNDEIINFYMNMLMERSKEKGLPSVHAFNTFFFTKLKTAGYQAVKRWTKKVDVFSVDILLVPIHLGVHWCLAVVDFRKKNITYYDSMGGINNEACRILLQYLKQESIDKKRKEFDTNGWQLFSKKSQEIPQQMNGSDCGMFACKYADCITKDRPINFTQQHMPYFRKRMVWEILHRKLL
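Assay system: hSENP1 catalytic domain, recombinant. Amount: SENP1 enzyme, 20 pM final. Schedule: 50 min reaction, RT, dark. Technique: FRET, CFP and YFP emission. Control set: no-enzyme wells low, DMSO-plus-enzyme wells high control.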
Platelet DG rel: inhibitors of platelet dense granule secretion, primary screen, cell-based, MLPCN, human platelets. inhibition, %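 (compounds screened at 7.5 µM in platelet-rich plasma)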. AID 1663, 2009. human platelet-rich plasma, SFLLRN dense granule ATP release, luminescence. hit rate 0.22% among 300,000;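 active = mean replicate score, as percent of positive control, at or above 50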
SENP8 block-1: SENP8 protease inhibitors, primary screen, biochemical, luminescence; Sentrin-specific protease 8 (Homo sapiens), Q96LD8; purified SENP8, Z-RLRGG-aminoluciferin cleavage; inhibition, % at 10 µM; hit rate 1.2% among 330,000; AID 2540, 2010; in the data active = inhibition above about 50%
SENP6 block: SENP6 protease inhibitors, primary screen, biochemical, luminescence, uHTS. Recombinant SENP6 catalytic domain, aminoluciferin luminescence. inhibition, % at 10 µM. hit rate 1.8% among 330,000. Sentrin-specific protease 6 (Homo sapiens), Q9GZR1;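 active = inhibition above about 50% at the single tested dose, limit read from the data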;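 also: plate controls were DMSO wells with enzyme for no effect and DMSO wells lacking enzyme for full effect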
SENP8 block-2: human SENP8 protease inhibitors, primary screen, biochemical, fluorescence, Nedd8 protein substrate, uHTS; recombinant SENP8; inhibition, % at 20 µM; hit rate 0.64% among 360,000; in the data active = inhibition mostly above about 40%, no sharp cut-off; inactive = mostly below about 27%
SENP7 block: SENP7 protease inhibitors, primary screen, biochemical, luminescence, uHTS | recombinant SENP7, Z-RLRGG-aminoluciferin luminescence, 40 min | inhibition, % at 5 µM | hit rate 1.5% among 330,000;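 active = inhibition above about 50% at the single test dose, limit read from the data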;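 also: plate controls were DMSO with enzyme for no effect and no enzyme buffer wells for full effect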
Target sequence (Q9BQF6 706-1050 limits assumed): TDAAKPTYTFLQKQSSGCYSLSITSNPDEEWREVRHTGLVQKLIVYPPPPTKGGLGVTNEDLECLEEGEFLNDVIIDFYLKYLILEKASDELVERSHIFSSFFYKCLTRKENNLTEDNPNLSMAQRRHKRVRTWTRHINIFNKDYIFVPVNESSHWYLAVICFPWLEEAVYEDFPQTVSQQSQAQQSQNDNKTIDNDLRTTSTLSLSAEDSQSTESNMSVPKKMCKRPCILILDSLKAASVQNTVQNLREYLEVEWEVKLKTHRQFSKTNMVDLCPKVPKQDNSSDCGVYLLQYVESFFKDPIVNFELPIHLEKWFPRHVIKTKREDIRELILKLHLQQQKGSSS
SENP8 conf: SENP8 protease inhibitors, retest, confirmation, biochemical, luminescence, single concentration. hit rate 40% among 6,200. Recombinant SENP8, Z-RLRGG-aminoluciferin luminescence, 60 min. inhibition, % at 12.5 µM. AID 488912, 2010. shares compounds with SENP7 block;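 active = mean inhibition across replicates above about 50%, limit read from the data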
SENP6 confirm: SENP6 protease inhibitors, confirmation, biochemical, luminescence, single concentration | shares compounds with SENP7 block | recombinant SENP6, Z-RLRGG-aminoluciferin luminescence | inhibition, % at 12.5 µM | hit rate 58% among 6,200 | AID 488915, 2010
SENP7 confirm: SENP7 protease inhibitors, retest, confirmation, biochemical, luminescence, single concentration; AID 488917, 2010; shares compounds with SENP7 block; recombinant SENP7, Z-RLRGG-aminoluciferin luminescence, 40 min; hit rate 69% among 6,200; inhibition, % at 12.5 µM
Casp3 select: caspase-3 protease inhibitors, confirmation, selectivity assay for SENP inhibitor project, biochemical, single concentration. shares compounds with SENP7 block. purified caspase-3, Z-DEVD-aminoluciferin luminescence, 60 min. inhibition, % at 12.5 µM. hit rate 60% among 6,200. AID 488918, 2010;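 active = mean inhibition above about 50%, limit read from the data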;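 also: plate controls were enzyme with DMSO for no effect and wells without caspase-3 for full effect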
Luc interf: counter-screen for SENP inhibitors: luminescence interference | shares compounds with SENP7 block | Pre-incubated SENP8/Z-RLRGG-aminoluciferin, luciferase luminescence interference | inhibition, % at 12.5 µM | hit rate 39% among 6,200;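 active = mean inhibition above about 50% when retested at one dose, limit read from the data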;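 also: plate controls were DMSO wells with completed reaction for no effect and substrate without enzyme for full effect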
* marks the source's active call; other numbers are inactive results.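 The calls were made as follows, unless noted: active = mean inhibition above about 50% in the one-dose retest (limit read from the data); inactive = the rest.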

`O=C(Nc1ccc2c(c1)OCCO2)c1ccc(Cl)c(Cl)c1` gave SENP1 FRET inh 0, Platelet DG rel 2, SENP8 block-1 59*, SENP6 block 77*, SENP8 block-2 16, SENP7 block 67*, SENP8 conf 53*, SENP6 confirm 55*, SENP7 confirm 93*, Casp3 select 51* and Luc interf 26.
For O=C1CCCCC1Sc1nnc(-c2ccc3c(c2)OCO3)o1 (stereo not given) the results were SENP1 FRET inh 1, Platelet DG rel 11, SENP8 block-1 68*, SENP6 block 80*, SENP8 block-2 -4, SENP7 block 73*, SENP8 conf 72*, SENP6 confirm 72*, SENP7 confirm 93*, Casp3 select 89* and Luc interf 77*.
`COC(=O)c1sccc1NC(=O)Cc1ccc(Br)cc1` gave SENP1 FRET inh -1, Platelet DG rel 1, SENP8 block-1 40, SENP6 block 59*, SENP8 block-2 11, SENP7 block 21, SENP8 conf 60*, SENP6 confirm 56*, SENP7 confirm 48, Casp3 select 48 and Luc interf 40.
`NS(=O)(=O)c1ccc(N/C=C/C(=O)c2ccc(Br)cc2)cc1` gave SENP1 FRET inh -75, Platelet DG rel 5, SENP8 block-1 0, SENP6 block -6, SENP8 block-2 -285 and SENP7 block 3.
Screening CCCCN(C)CCCNC(=O)C1(O)c2ccccc2NC(=O)N1c1ccc(Cl)cc1 (stereo not given) returned SENP1 FRET inh 0, Platelet DG rel 6, SENP8 block-1 6, SENP6 block 4, SENP8 block-2 7 and SENP7 block 11.
Cc1ccc(COc2ccc(/C=N/O)cc2)cc1 was read as SENP1 FRET inh 1, Platelet DG rel 2, SENP8 block-1 45, SENP6 block 70*, SENP8 block-2 2, SENP7 block 57*, SENP8 conf 71*, SENP6 confirm 70*, SENP7 confirm 86*, Casp3 select 48 and Luc interf 47.
For O=C(Cn1c(=O)n(Cc2ccccc2)c(=O)c2cc(Cl)ccc21)NCC1CCCO1 (stereo not given) the results were SENP1 FRET inh 1, Platelet DG rel 2, SENP8 block-1 -10, SENP6 block -7, SENP8 block-2 -2 and SENP7 block -9.
Screening O=C(N/N=C/c1cccc(O)c1)N/N=C/c1cccc(O)c1 returned SENP1 FRET inh -1, Platelet DG rel 13, SENP8 block-1 -9, SENP6 block 5, SENP8 block-2 -1 and SENP7 block -7.
Screening N#CC1(c2ccc(NC(=O)c3ccccc3F)cc2)CCCC1 returned SENP1 FRET inh 2, Platelet DG rel 6, SENP8 block-1 76*, SENP6 block 84*, SENP8 block-2 17, SENP7 block 76*, SENP8 conf 80*, SENP6 confirm 77*, SENP7 confirm 93*, Casp3 select 74* and Luc interf 64*.
For CCNC(=O)O/N=C(\C)c1sc(-c2ccc(Cl)cc2)nc1C the results were SENP1 FRET inh 1, Platelet DG rel 22, SENP8 block-1 89*, SENP6 block 92*, SENP8 block-2 -3, SENP7 block 91*, SENP8 conf 79*, SENP6 confirm 79*, SENP7 confirm 95*, Casp3 select 82* and Luc interf 66*.
`Cc1ccccc1C(=O)NN1CC(C(=O)OCc2ccc(Cl)c(Cl)c2)CC1=O` (stereo not given) gave SENP1 FRET inh 2, Platelet DG rel 3, SENP8 block-1 0, SENP6 block -8, SENP8 block-2 7 and SENP7 block 1.
Cc1ccc(NC(CC(=O)c2ccccc2)C(=O)O)cc1Cl (stereo not given) was read as SENP1 FRET inh -13, Platelet DG rel 11, SENP8 block-1 74*, SENP6 block -8, SENP8 block-2 -34, SENP7 block 65*, SENP8 conf -12, SENP6 confirm 8, SENP7 confirm 18, Casp3 select 36 and Luc interf 19.
Screening C=CCNC(=O)c1cc(Cl)ccn1 returned SENP1 FRET inh -1, Platelet DG rel -5, SENP8 block-1 3, SENP6 block 5, SENP8 block-2 9, SENP7 block 89*, SENP8 conf -7, SENP6 confirm 0, SENP7 confirm -7, Casp3 select -4 and Luc interf -5.
O=C(O)c1ccc(-n2[nH]c3c(c2=O)CCCC3)cc1 was read as SENP1 FRET inh 4, Platelet DG rel 3, SENP8 block-1 -7, SENP6 block 0, SENP8 block-2 9 and SENP7 block 1.
For CN1OC[C@@H]2CN[C@H](c3cccc(N4CCOCC4)c3)C[C@@H]21 the results were SENP1 FRET inh 2 and SENP8 block-2 13.
For Nc1ccccc1N=Nc1ccccc1N the results were SENP1 FRET inh 13, Platelet DG rel 12, SENP8 block-1 77*, SENP6 block 86*, SENP8 block-2 -88, SENP7 block 85*, SENP8 conf 85*, SENP6 confirm 83*, SENP7 confirm 96*, Casp3 select 73* and Luc interf 64*.
Screening Cc1ccc(S(=O)(=O)N2C[C@H]3N(C(=O)OC(C)C)N(C(=O)OC(C)C)C[C@H](OC(=O)NCc4ccco4)[C@@]3(O)C2)cc1 returned SENP1 FRET inh 2 and SENP8 block-2 5.
For CCN(CC)S(=O)(=O)c1cc(C(=O)n2cccn2)c(Cl)cc1Cl the results were SENP1 FRET inh 3, Platelet DG rel -3, SENP8 block-1 -6, SENP6 block -11, SENP8 block-2 15 and SENP7 block 3.

Screening results from PubChem.
